Experimental data taken from ChEMBL document CHEMBL2203154, “Synthesis, characterization and biological studies of diosgenyl analogues” (Bioorg Med Chem Lett, 2012).

Assays:
Mus musculus [1] = test: Antiinflammatory activity in Kunming mouse assessed as inhibition of xylene-induced ear edema at 100 mg/kg, po administered for 3 days followed by xylene-challenge at 2 hrs post-last dose measured after 1 hr relative to vehicle-treated control; assay type: functional
Outline: (§1)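 Oral gavage in mice, test compounds suspended in 0.5% CMC at 100 mg/kg; aspirin group at 50 mg/kg. Ear edema induced with xylene; inhibition calculated versus the CMC vehicle group. Ten animals per group; data as mean ± SD, with significance versus CMC at p<0.05 or p<0.01.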

HepG2 = test: Cytotoxicity against human HepG2 cells after 48 hrs by MTT assay; assay type: functional, cell-based; conditions: HepG2, 48 h
Outline: (§2)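 MTT assay on tumor cells exposed to compound for 48 h. IC50 is the concentration (μM) that inhibits growth by 50% relative to untreated cells. Values are means of at least 3 independent assays per compound.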

MDA-MB-231 = test: Cytotoxicity against human MDA-MB-231 cells after 48 hrs by MTT assay; assay type: functional, cell-based; conditions: MDA-MB-231, 48 h; outline: as §2
[2] = Cytotoxicity against mouse C26 cells after 48 hrs by MTT assay; assay type: functional, cell-based; conditions: C26, 48 h; outline: as §2
Mus musculus [3] = test: Antiinflammatory activity in Kunming mouse assessed as inhibition of xylene-induced ear edema at 50 mg/kg, po administered for 3 days followed by xylene-challenge at 2 hrs post-last dose measured after 1 hr relative to vehicle-treated control; assay type: functional; outline: as §1

C[C@@H]1CC[C@@]2(OC1)O[C@H]1C[C@H]3[C@@H]4CC=C5C[C@@H](OC(=O)CC[C@@H](N)C(=O)O[C@H]6CC[C@@]7(C)C(=CC[C@H]8[C@@H]9C[C@@H]%10O[C@]%11(CC[C@@H](C)CO%11)[C@@H](C)[C@@H]%10[C@@]9(C)CC[C@@H]87)C6)CC[C@]5(C)[C@H]4CC[C@]3(C)[C@H]1[C@@H]2C
inhibition in vivo at 100 mg/kg (Mus musculus [1]): 19.1% | IC50 (HepG2): > 50 µM | IC50 (MDA-MB-231): > 50 µM | IC50 [2]: > 50 µM

C[C@@H]1CC[C@@]2(OC1)O[C@H]1C[C@H]3[C@@H]4CC=C5C[C@@H](O)CC[C@]5(C)[C@H]4CC[C@]3(C)[C@H]1[C@@H]2C [DISOGENIN]
inhibition in vivo at 100 mg/kg (Mus musculus [1]): 32.2% | IC50 (HepG2): > 50 µM | IC50 (MDA-MB-231): > 50 µM | IC50 [2]: > 50 µM

C[C@@H]1CC[C@@]2(OC1)O[C@H]1C[C@H]3[C@@H]4CC=C5C[C@@H](OC(=O)CCCCCN)CC[C@]5(C)[C@H]4CC[C@]3(C)[C@H]1[C@@H]2C
inhibition in vivo at 100 mg/kg (Mus musculus [1]): 38.6% | IC50 (HepG2): 14.6 µM | IC50 (MDA-MB-231): 7.6 µM | IC50 [2]: 4.7 µM

C[C@@H]1CC[C@@]2(OC1)O[C@H]1C[C@H]3[C@@H]4CC=C5C[C@@H](OC(=O)[C@H](C)N)CC[C@]5(C)[C@H]4CC[C@]3(C)[C@H]1[C@@H]2C
inhibition in vivo at 100 mg/kg (Mus musculus [1]): 28.6% | IC50 (HepG2): > 50 µM | IC50 (MDA-MB-231): > 50 µM | IC50 [2]: > 50 µM

C[C@@H]1CC[C@@]2(OC1)O[C@H]1C[C@H]3[C@@H]4CC=C5C[C@@H](OC(=O)CCCCCNC(=O)c6ccccc6O)CC[C@]5(C)[C@H]4CC[C@]3(C)[C@H]1[C@@H]2C
inhibition in vivo at 100 mg/kg (Mus musculus [1]): 42.6% | IC50 (HepG2): > 50 µM | IC50 (MDA-MB-231): > 50 µM | IC50 [2]: > 50 µM

CC(=O)Oc1ccccc1C(=O)O [ASPIRIN]
inhibition in vivo at 50 mg/kg (Mus musculus [3]): 31.9%

CC(=O)Oc1ccccc1C(=O)O[C@H]1CC[C@@]2(C)C(=CC[C@H]3[C@@H]4C[C@@H]5O[C@]6(CC[C@@H](C)CO6)[C@@H](C)[C@@H]5[C@@]4(C)CC[C@@H]32)C1
inhibition in vivo at 100 mg/kg (Mus musculus [1]): 46.5% | IC50 (HepG2): > 50 µM | IC50 (MDA-MB-231): > 50 µM | IC50 [2]: > 50 µM

C[C@@H]1CC[C@@]2(OC1)O[C@H]1C[C@H]3[C@@H]4CC=C5C[C@@H](OC(=O)[C@H](C)NC(=O)c6ccccc6O)CC[C@]5(C)[C@H]4CC[C@]3(C)[C@H]1[C@@H]2C
inhibition in vivo at 100 mg/kg (Mus musculus [1]): 35.8% | IC50 (HepG2): > 50 µM | IC50 (MDA-MB-231): > 50 µM | IC50 [2]: > 50 µM

C[C@@H]1CC[C@@]2(OC1)O[C@H]1C[C@H]3[C@@H]4CC=C5C[C@@H](O[C@@H]6O[C@H](CO)[C@@H](O[C@@H]7O[C@H](CO)[C@@H](O)[C@H](O)[C@H]7O)[C@H](O)[C@H]6O[C@@H]6O[C@@H](C)[C@H](O)[C@@H](O)[C@H]6O)CC[C@]5(C)[C@H]4CC[C@]3(C)[C@H]1[C@@H]2C [DELTONIN]
IC50 (HepG2): 7.66 µM | IC50 (MDA-MB-231): 1.58 µM | IC50 [2]: 1.22 µM

CC(=O)Oc1ccccc1C(=O)NCC(=O)O[C@H]1CC[C@@]2(C)C(=CC[C@H]3[C@@H]4C[C@@H]5O[C@]6(CC[C@@H](C)CO6)[C@@H](C)[C@@H]5[C@@]4(C)CC[C@@H]32)C1
inhibition in vivo at 100 mg/kg (Mus musculus [1]): 39.1% | IC50 (HepG2): > 50 µM | IC50 (MDA-MB-231): > 50 µM | IC50 [2]: > 50 µM

C[C@@H]1CC[C@@]2(OC1)O[C@H]1C[C@H]3[C@@H]4CC=C5C[C@@H](OC(=O)CC[C@@H](NC(=O)c6ccccc6O)C(=O)O[C@H]6CC[C@@]7(C)C(=CC[C@H]8[C@@H]9C[C@@H]%10O[C@]%11(CC[C@@H](C)CO%11)[C@@H](C)[C@@H]%10[C@@]9(C)CC[C@@H]87)C6)CC[C@]5(C)[C@H]4CC[C@]3(C)[C@H]1[C@@H]2C
inhibition in vivo at 100 mg/kg (Mus musculus [1]): 30.1% | IC50 (HepG2): > 50 µM | IC50 (MDA-MB-231): > 50 µM | IC50 [2]: > 50 µM

C[C@@H]1CC[C@@]2(OC1)O[C@H]1C[C@H]3[C@@H]4CC=C5C[C@@H](OC(=O)CN)CC[C@]5(C)[C@H]4CC[C@]3(C)[C@H]1[C@@H]2C [GLYCINE DIOSGENYL ESTER]
inhibition in vivo at 100 mg/kg (Mus musculus [1]): 30.6% | IC50 (HepG2): > 50 µM | IC50 (MDA-MB-231): 48.2 µM | IC50 [2]: > 50 µM
